Measurements pooled from the literature.
Lines come from different studies, so protocols differ.
Medium: plasma

CCc1cc(C(=O)NC)c2nccc(N3CCc4c(cc(Cn5ccnc5)cc4-c4cn(C)nc4C(F)(F)F)C3=O)c2c1
bioavailability (male CD-1 mouse; oral, 150 mg/kg): 252%

CCN1CCN(Cc2cc(NC(=O)c3ccc(C)c(-c4ccc5nc(NC(=O)C6CC6)cn5n4)c3)cc(C(F)(F)F)c2)CC1
bioavailability (Swiss mouse; oral, 10 mg/kg): 4%

CNC(=O)c1cc(OC)cc2c(N3CCc4c(cc(Cn5ccnc5)cc4-c4cn(C)nc4C(F)(F)F)C3=O)ccnc12
bioavailability (male CD-1 mouse; oral, 50 mg/kg): 263%

Cc1nc2ccccc2n1Cc1ccc(C(=O)NO)cc1F
bioavailability (male CD-1 mouse; oral, 30 mg/kg): ~21%

COc1ccc2nccc(N3CCc4c(cc(Cn5ccnc5)cc4-c4cn(C)nc4C(F)(F)F)C3=O)c2c1
bioavailability (male CD-1 mouse; oral, 10 mg/kg): 34%

CC(C)c1cnn2c(NCc3ccccc3)cc(NC[C@H]3CCNC[C@@H]3O)nc12
bioavailability (male CD-1 mouse; oral, 10 mg/kg): 30%

N[C@@H](CSSC[C@H](N)C(=O)O)C(=O)O
bioavailability (Kunming mouse; oral, 25 mg/kg): 18.6%

CC(C)(Nc1nc(-c2ccccn2)nc2ccccc12)c1ccccn1
bioavailability (female BALB/c mouse; oral, 50 mg/kg): 102%

O=C1Nc2cc(F)cc(F)c2C(=O)CCc2ccccc21
bioavailability (male Swiss mouse; oral): ~20%

CCc1ccc(Cc2cc([C@@H]3O[C@H](CO)[C@@H](O)[C@H](O)[C@H]3O)cc3c2CCC3)cc1
bioavailability (male C57BL/6 mouse; oral, 0.3 mg/kg): > 100%

Nc1ncc(-c2ccncc2)nc1Nc1ccc2[nH]ccc2c1
bioavailability (male C57BL/6 mouse; oral, 30 mg/kg): 89%

C=CC(=O)Nc1cccc(Nc2nc(Nc3ccc(N4CCN(C(C)=O)CC4)cc3OC)ncc2C(F)(F)F)c1
bioavailability (female mouse; oral, 20 mg/kg): 65%

CSc1cc(Oc2ccnc3[nH]c(=O)cnc23)ccc1NC(=O)Nc1cc(C(C)(C)C)nn1-c1ccccc1
bioavailability (BALB/c mouse; oral, 10 mg/kg): 58%

CCCCCCCC(=O)N[C@H](CN1CCCC1)[C@H](O)c1ccc2c(c1)OCCO2
bioavailability (CD-1 mouse; oral, 10 mg/kg): < 1%

COc1nc(-c2cc(C)c(N[C@@H](C)c3ccc(F)cc3)nn2)ccc1-n1cnc(C)c1
bioavailability (male CD-1 mouse; oral, 5 mg/kg, single dose): 63.1%

N#Cc1ccc(/C=C/c2nc3ccccc3c(=O)n2-c2cccc(C(=O)O)c2)cc1
bioavailability (mouse; oral, 10 mg/kg, single dose): 50%

Cc1ccc2cncc(N3CCc4c(cc(Cn5ccnc5)cc4-c4cn(C)nc4C(F)(F)F)C3=O)c2c1
bioavailability (male CD-1 mouse; oral, 50 mg/kg): 56%

CC[C@H](C)[C@@H]1NC(=O)[C@@](C)(NC(=O)[C@H](CCCNC(=N)N)NC(=O)[C@H](CC(C)C)NC(=O)[C@@H](NC(=O)[C@H](CCC(N)=O)NC(=O)[C@H](CC(C)C)NC(C)=O)[C@@H](C)O)CCCC=CCCC[C@@](C)(C(=O)N[C@@H](CC(C)C)C(=O)N[C@@H](Cc2ccc3ccccc3c2)C(N)=O)NC(=O)[C@H](CCCNC(=N)N)NC(=O)[C@H](CCC(N)=O)NC1=O
bioavailability (male BALB/c mouse; intramuscular, 5 mg/kg): 20.6%

O=C(Nc1nccs1)C(c1cc(F)ccc1O)N1Cc2ccccc2C1=O (centres unmarked)
bioavailability (mouse; oral, 20 mg/kg): 26%

O=C(CC1Cc2ccccc2C1)N[C@H](CN1CCCC1)[C@H](O)c1ccc(OC(F)(F)F)cc1
bioavailability (CD-1 mouse; oral, 10 mg/kg): 34%

COc1cc(N2CCN(C)CC2)ccc1Nc1ncc2c(n1)N(C)c1ccccc1C(=O)N2CC(F)(F)F
bioavailability (male Swiss mouse; oral, 10 mg/kg): 81%

O=[N+]([O-])c1cccc2[nH]c(CNc3nc(N4CCOCC4)nc4c3ncn4-c3ccsc3)nc12
bioavailability (mouse; intravenous, 1 mg/kg): 0%

Cc1c(C(=O)Nc2ccc(F)c(Cl)c2)sc(N)c1C(N)=O
bioavailability (male CD-1 mouse; oral, 10 mg/kg): 46%

CCc1cc(OC)c2nccc(N3CCc4c(cc(Cn5ccnc5)cc4-c4cn(C)nc4C(F)(F)F)C3=O)c2c1
bioavailability (male CD-1 mouse; oral, 50 mg/kg): 194%

N#C[C@@]1(c2ccc3c(N)ncnn23)O[C@H](CO)[C@@H](O)[C@H]1O
bioavailability (male CD-1 mouse; oral, 10 mg/kg): 57%

Oc1ccc(-c2nc(-c3ccc(Oc4ccc(C(F)(F)F)cc4)cc3)no2)cc1
bioavailability (female CD-1 mouse; oral, 50 mg/kg): 100%
